# The list is not random: actives were taken first. Their share in the collection is about 3.6%.
# PAFAH1B3 inh = PAFAH1B3 enzyme inhibitors, primary screen, biochemical, fluorescence polarization, human; recombinant PAFAH1B3, FP-rhodamine probe; inhibition, % at 3.39 µM; actives 0.28% (n = 340,000); AID 492972, 2010;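 active means inhibition above the screen-wide average of all tested compounds plus 3 SD, cut at about 25% in these data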;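 further: 0% = enzyme with DMSO only and 100% = wells lacking PAFAH1B3 protein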
# pPAFAH FP inh = pPAFAH enzyme inhibitors, primary screen, biochemical, fluorescence polarization, human; inhibition, % at 3.39 µM; actives 1.5% (n = 330,000); Platelet-activating factor acetylhydrolase (Homo sapiens), Q13093; recombinant pPAFAH, FP-rhodamine probe fluorescence polarization; AID 463082, 2010;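 active means inhibition above the mean inhibition across the screen plus 3 SD, cut at about 25% in these data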;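 further: inhibitors block binding of the rhodamine activity-based probe so polarization drops; 0% = enzyme with DMSO and 100% = wells lacking pPAFAH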
# Target sequence (Q13093 whole entry, looked up): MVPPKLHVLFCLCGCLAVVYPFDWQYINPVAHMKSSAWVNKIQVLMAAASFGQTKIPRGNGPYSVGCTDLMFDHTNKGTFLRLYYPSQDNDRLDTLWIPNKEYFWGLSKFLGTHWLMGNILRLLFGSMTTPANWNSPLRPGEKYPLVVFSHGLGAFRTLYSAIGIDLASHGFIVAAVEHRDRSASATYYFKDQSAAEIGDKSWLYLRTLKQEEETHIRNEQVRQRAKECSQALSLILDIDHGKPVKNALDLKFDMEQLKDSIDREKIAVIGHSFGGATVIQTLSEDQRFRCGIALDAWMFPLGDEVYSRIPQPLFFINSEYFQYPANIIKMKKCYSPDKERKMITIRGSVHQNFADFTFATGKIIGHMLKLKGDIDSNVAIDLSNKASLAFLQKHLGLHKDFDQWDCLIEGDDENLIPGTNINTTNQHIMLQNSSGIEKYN
# PAFAH2 FP inh = PAFAH2 enzyme inhibitors, primary screen, biochemical, fluorescence polarization, human. Platelet-activating factor acetylhydrolase 2, cytoplasmic (Homo sapiens), Q99487. recombinant PAFAH2, FP-rhodamine activity probe. inhibition, % at 3.39 µM. actives 0.99% (n = 340,000). AID 492956, 2010;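 active means inhibition above the mean over all tested compounds plus 3 SD, cut at about 30% in these data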;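 further: inhibitors block probe labeling of enzyme so polarization drops; 0% = enzyme with DMSO and 100% = wells lacking PAFAH2 protein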
# VIM-2 inh = VIM-2 metallo-beta-lactamase inhibitors, primary screen, biochemical, epi-absorbance readout, Pseudomonas aeruginosa enzyme; purified VIM-2, nitrocefin hydrolysis, epi-absorbance fluorescence; inhibition, % at 5.6 µM; actives 0.89% (n = 290,000); AID 1527, 2009;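 active means inhibition above the mean of all tested compounds plus 3 SD, cutoff set per screening run, cut at about 7.5% in these data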;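 further: red hydrolysis product quenches plate fluorescence so inhibitors raise well fluorescence; 0% = enzyme with DMSO and 100% = DMSO without enzyme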
# IMP-1 inhibitor = IMP-1 metallo-beta-lactamase inhibitors, primary screen, biochemical, epi-absorbance readout, Pseudomonas aeruginosa enzyme | AID 1556, 2009 | inhibition, % at 5.6 µM | purified IMP-1, nitrocefin hydrolysis, epi-absorbance fluorescence | actives 0.45% (n = 290,000);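 active means inhibition above the mean plus 3 SD of all compounds in the same screening run, cut at about 4.5% in these data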;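 further: 0% = IMP-1 with DMSO and 100% = DMSO wells lacking enzyme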
#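 Assay system: purified IMP-1; Quantity: IMP-1 0.2 nM before substrate addition; Medium: HEPES buffer pH 7.1 with ZnSO4 and Brij 35; Incubation: 15 min enzyme–compound preincubation, then 25 min nitrocefin reaction, 25 °C; Signal: fluorescence quenching readout, ex 480/em 530 nm; Controls: DMSO with and without IMP-1; Repeats: singlicate testing.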
# PAFAH1B2 inh = PAFAH1B2 enzyme inhibitors, primary screen, biochemical, fluorescence polarization, human; Platelet-activating factor acetylhydrolase IB subunit alpha2 (Homo sapiens), P68402; recombinant PAFAH1B2, FP-rhodamine activity probe; inhibition, % at 3.39 µM; actives 1.2% (n = 340,000); AID 492953, 2010;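 active means inhibition above the mean of all tested compounds plus 3 SD, cut at about 24% in these data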;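 further: 0% = enzyme with DMSO and 100% = wells lacking PAFAH1B2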
# An asterisk follows results filed as active; nt = no result shown.
SMILES,PAFAH1B3 inh,pPAFAH FP inh,PAFAH2 FP inh,VIM-2 inh,IMP-1 inhibitor,PAFAH1B2 inh
CCN(CC)C(=O)c1ccc(NC(=O)COc2ccc(-c3nn(C)c(=O)c4ccccc34)cc2)cc1,-2,2,5,9.0*,-2,-4
O=c1[nH]c(=O)n(Cc2ccc(F)cc2)c(O)c1C=NCCN1CCCCC1,5,4,2,-1,-3,10
CC(=O)Nc1ccc(OC(=O)N2CCCCC2)cc1,8,0,4,2,-1,5
COc1ccc(Cn2c(O)c(/C=N/NC(=O)c3ccccc3)c(=O)[nH]c2=O)cc1,5,7,16,-1,-1,8
COc1cccc(CC(=O)N2CCN(Cc3cccc(Cl)c3)CC2)c1,3,0,-1,-3,-2,6
NC(=O)c1ccc(C(=O)Nc2ccc([As](=O)(O)O)cc2)cc1,nt,3,nt,-2,-3,nt
CCN(CC)C(=O)c1ccc(NC(=O)c2cn(-c3ccccc3)nc2-c2ccc(OC)cc2)cc1,-1,2,-20,-3,-4,-4
COC(=O)C1=C(c2ccccc2)C[C@@H]2CC[C@H]1N2C(=O)NCc1ccc(C(F)(F)F)cc1,2,9,1,nt,nt,-3
CCN(CC)CCCNC(=O)c1c(O)c2ccccc2n(Cc2ccccc2)c1=O,6,1,0,12*,-3,3
CC(C)c1ccc(N2C(=O)NC(=O)/C(=C\C=C\c3ccco3)C2=O)cc1,nt,29*,nt,0,-3,nt
O=c1[nH]c(=O)n(-c2cccc(F)c2)c(O)c1/C=C1\C=Nc2ccccc21,20,3,-4,2,4,25*
COc1ccc(CN2Cc3cnnn3-c3ccccc3C2C)cc1 (configuration not stated),8,nt,1,nt,nt,4
C#C[C@@]1(O)CCC2C3CCC4=C/C(=N/OCC(=O)NC(CCC(N)=O)C(=O)O)CC[C@]4(C)C3CC[C@@]21C (some centres not stated),-1,0,4,-2,-1,1
COc1ccc(-n2c(-c3ccccc3[N+](=O)[O-])nc3ccccc3c2=O)cc1,7,nt,-6,0,-1,7
Nc1ccc(C2(c3ccc(N)cc3)CCCCC2)cc1,5,9,2,1,-4,38*
O=C1NC(=O)N(c2ccc(F)cc2)C(=O)/C1=C/c1ccc(N2CCOCC2)cc1,11,6,4,-4,-3,1
CCc1ccc2nc(N3CCC(C(=O)N4CCC5(CC4)OCCO5)CC3)sc2c1,4,29*,1,0,-4,1
N#Cc1c(N2CCNCC2)nc(-c2ccco2)c2c1CCCC2,-4,-10,4,8.9*,-3,5
CCn1nc(-c2cccs2)nc2c(=O)n(C)c(=O)nc1-2,74*,nt,56*,nt,nt,47*
COc1cc2c(cc1O)C[C@H]1NCCc3cc4c(c-2c31)OCO4,18,25*,9,2,-3,10
Cc1ccc(OCCOc2cccc(C=C3C(=O)NC(=O)NC3=O)c2)cc1,1,4,1,-3,-2,39*
COc1cccc(N2C(=O)NC(=O)/C(=C/c3ccc([N+](=O)[O-])s3)C2=O)c1,46*,33*,49*,0,-1,33*
O=C1NC(=O)N(Cc2ccc(F)cc2)C(=O)/C1=C\c1ccc(N2CCCC2)cc1,-3,26*,12,1,-2,7
Cc1cc(OCc2nn[nH]n2)c2c3c(c(=O)oc2c1)CCC3,6,-2,0,12*,-1,7
COc1ccc(/C=C/C=C2C(=O)NC(=S)NC2=O)cc1,5,nt,14,nt,nt,9
SMILES,PAFAH1B3 inh,pPAFAH FP inh,PAFAH2 FP inh,VIM-2 inh,IMP-1 inhibitor,PAFAH1B2 inh
COc1cc2c(cc1OC)-c1c3c(cc4c1[C@@H](C2)N(C)CC4)OCO3,16,18,2,5,-1,-6
CCN1/C(=C\C=C\C2=[N+](CC)c3ccccc3C2(C)C)C(C)(C)c2ccccc21,-429,-171,-435,5,5.5*,-283
CCCCCCC(Cl)(Cn1ccnc1)c1ccccc1 (configuration not stated),4,9,3,nt,nt,-1
CC(C)n1c(O)c(C2c3cc(Cl)ccc3Oc3[nH]c(=O)n(C(C)C)c(=O)c32)c(=O)[nH]c1=O (configuration not stated),3,nt,-1,-3,-2,39*
COc1ccc(Cn2c(O)c(/C=N/NC(=O)c3ccccc3O)c(=O)[nH]c2=O)cc1,20,27*,18,-3,-3,23
CCc1nn(CC(=O)N2CCC3(CC2)OCCO3)c(=O)c2cccn12,-2,1,6,1,-1,-2
COc1cccc(-n2c(/C=C/c3ccc(O)c(O)c3)nc3ccccc3c2=O)c1,-9,33*,7,0,0,1
Cc1ccc2c(c1)cc1c(=O)n(CC(=O)N3CCC4(CC3)OCCO4)nc(C)n12,10,26*,-4,-3,-1,4
O=C(N/N=C/c1c(O)n(Cc2ccccc2)c(=O)[nH]c1=O)c1ccccc1O,33*,23,47*,-4,-4,34*
CC(=O)OC1C(O)C(C)OC(OC2C(OC(=O)C3CCC4C(C3)OC3(CC(OC(=O)/C=C/c5ccccc5)C(C)CO3)C43CO3)OC(C)C(O)C2OC(C)=O)C1O (configuration not stated),5,nt,5,nt,nt,5
c1ccc([C@@H]2CO2)cc1,nt,5,nt,nt,nt,nt
C[Se]C[C@@H](N)C(=O)O,5,3,-4,nt,nt,-2
O=C1NC(=O)[C@]2(Cc3ccccc3N3CCN(c4ccccc4)CC32)C(=O)N1c1ccccc1 (some centres not stated),3,28*,20,-2,-4,4
CC(C)OCCCNC(=O)c1c(N)n(CC2CCCO2)c2nc3ccccc3nc12 (configuration not stated),55*,12,28,2,-4,26*
CNC1(c2ccc(F)cc2)CCCCC1,9,nt,0,nt,nt,1
CC(=O)O[C@@H]1CC[C@]2(C)C3CC[C@]4(C)C(=O)[C@H](O)CC4C3[C@@H](OC(C)=O)C[C@H]2C1 (some centres not stated),5,-2,-2,nt,nt,0
CN(C)c1ccc(NC(=O)CN2C(=O)CN=C(c3ccccc3)c3cc(Cl)ccc32)cc1,3,8,-4,-2,4.5*,4
CCOC(=O)c1cncn1[C@@H](C)c1ccccc1,3,0,6,nt,nt,-1

# Source: PubChem
